Results as given in paper PMC5766413 (European journal of pharmacology, 2017).
Like-named read-outs stand apart in the source and are kept apart here.

Columns and labels:
NK1 receptor [1] = conditions: monkeys; ref unpublished observations; cited from earlier work
NK1 receptor [2] = conditions: dogs; ref unpublished observations; cited from earlier work
NK1 receptor [3] = conditions: minipigs; ref unpublished observations; cited from earlier work
[4] = tested on: bladder of anesthetized, acutely spinalized rats; format: in vivo, rat
In short: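 Acutely spinalized (T9–T10, ≥60 min earlier), urethane-anesthetized female rats. Capacity was taken as the mean of three saline fills (0.04–0.1 ml/min, urethra open) until leak. Meatus then clamped, bladder held at 70% capacity; vehicle and ascending IV or SC doses ≥20 min apart. Contraction defined as ≥5 mmHg above baseline within 5 min; onset, time to peak, 30-min AUC and response duration; mean + S.D.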

[5] = tested on: colorectum of anesthetized, acutely spinalized rats; assay: Colorectal manometry with balloon catheter; format: in vivo, rat
In short: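 Urethane-anesthetized (1.2–1.4 g/kg SC) female rats, cord cut at T9–T10 ≥60 min before dosing, 37°C. Rectal balloon catheter was inflated in 0.1–0.2 ml saline steps to a steady 15–20 mmHg (0.3–0.7 ml total). Vehicle, then ascending SC doses in saline, 20–45 min apart. Pressure AUC over 0–5 min per dose; duration of raised activity noted; mean + S.D., ANOVA with Dunnett's test.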

NK2 over NK1 receptors = conditions: ref Rupniak et al, unpublished results; cited from earlier work
[6] = tested on: blood pressure of guinea pigs; conditions: intra-arterial, ref Beattie et al, 1993; cited from earlier work
[7] = tested on: blood pressure of anesthetized, acutely spinalized rats; assay: Blood pressure; format: in vivo, rat; conditions: up to 30 μg/kg IV and 300 μg/kg SC
In short: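 Female rats were anesthetized with urethane (1.2–1.4 g/kg SC) and kept at 37°C, with the spinal cord transected at T9–T10 at least 60 min before dosing. Test compound was given in 0.9% saline IV (200 μl plus 300 μl saline flush) or SC, vehicle first. Blood pressure was recorded continuously via the carotid artery, with heart rate derived off line from that signal. Values are change from the pre-dose baseline; one-way ANOVA.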

[8] = tested on: anesthetized, acutely spinalized rats; assay: Other pharmacodynamic observations; format: in vivo, rat
In short: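 In urethane-anesthetized female rats with T9–T10 cord transection ≥60 min before dosing, vehicle then ascending IV, SC or IM doses of test compound in 0.9% saline were given. Changes in skin color (ear and paw flushing), salivation and lacrimation were recorded when present; respiration was watched visually for obvious changes.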

[9] = tested on: human detrusor muscle strips; conditions: relative to KCL; ref Palea et al, 1996; cited from earlier work

Row | Compound | Effect on transient hypotension after IV injection of NKA and LMN-NKA (NK1 receptor [1]) | Effect on transient hypotension after IV injection of NKA and LMN-NKA (NK1 receptor [2]) | Effect on transient hypotension after IV injection of NKA and LMN-NKA (NK1 receptor [3]) | Duration of the bladder pressure response ([4]; 1 μg/kg IV, N=3, mean ± S.D.) | Duration of the bladder pressure response ([4]; 300 μg/kg SC, N=4 for GR 64349, N=11 for LMN-NKA, mean ± S.D.) | Onset of the increase in bladder pressure ([4]; 0.01–10 μg/kg IV and 1–300 μg/kg SC) | Duration of action on colorectal pressure ([5]; SC 100 and 300 μg/kg) | Increase in colorectal pressure ([5]; SC, highest doses tested were 100 and 300 μg/kg) | Selectivity for NK2 over NK1 receptors (NK2 over NK1 receptors) | Blood pressure effect [6] | Blood pressure effect [7] | Respiration (visual observation, words) ([8]; LMN-NKA up to 300 μg/kg SC or IM, NKA and GR 64349 at the doses tested) | Flushing ([8]; NKA at similar, GR 64349 at higher doses compared to LMN-NKA) | Maximal contraction of detrusor muscle strips [9]
1 | COc1ccccc1CN[C@H]1CCCN[C@H]1c1ccccc1 [CP-99,994] | blocked | blocked | blocked | – | – | – | – | – | – | – | – | – | – | –
2 | [Lys^3,Gly^8-R-gamma-lactam-Leu^9]-NKA(3–10) [GR 64349] | – | – | – | 1.5 ± 0.07 min | 23.9 ± 12.22 min | < 1 min | 20 to 25 min | only at the highest doses tested | > 250 fold | transient drop in blood pressure | No significant blood pressure changes | No obvious changes in respiration | transient flushing of the ears and paws | equivalent to maximal KCL-induced contractions
3 | spantide I | blocked | blocked | blocked | – | – | – | – | – | – | – | – | – | – | –
